Test results published in ChEMBL document CHEMBL1649423, “Inhibition of lymphoid tyrosine phosphatase by benzofuran salicylic acids” (J Med Chem, 2011).

What was measured:
[1] = biological target: T1, Receptor-type tyrosine-protein phosphatase C (Homo sapiens, UniProt P08575); test: Inhibition of CD45
T1 sequence (P08575 whole entry): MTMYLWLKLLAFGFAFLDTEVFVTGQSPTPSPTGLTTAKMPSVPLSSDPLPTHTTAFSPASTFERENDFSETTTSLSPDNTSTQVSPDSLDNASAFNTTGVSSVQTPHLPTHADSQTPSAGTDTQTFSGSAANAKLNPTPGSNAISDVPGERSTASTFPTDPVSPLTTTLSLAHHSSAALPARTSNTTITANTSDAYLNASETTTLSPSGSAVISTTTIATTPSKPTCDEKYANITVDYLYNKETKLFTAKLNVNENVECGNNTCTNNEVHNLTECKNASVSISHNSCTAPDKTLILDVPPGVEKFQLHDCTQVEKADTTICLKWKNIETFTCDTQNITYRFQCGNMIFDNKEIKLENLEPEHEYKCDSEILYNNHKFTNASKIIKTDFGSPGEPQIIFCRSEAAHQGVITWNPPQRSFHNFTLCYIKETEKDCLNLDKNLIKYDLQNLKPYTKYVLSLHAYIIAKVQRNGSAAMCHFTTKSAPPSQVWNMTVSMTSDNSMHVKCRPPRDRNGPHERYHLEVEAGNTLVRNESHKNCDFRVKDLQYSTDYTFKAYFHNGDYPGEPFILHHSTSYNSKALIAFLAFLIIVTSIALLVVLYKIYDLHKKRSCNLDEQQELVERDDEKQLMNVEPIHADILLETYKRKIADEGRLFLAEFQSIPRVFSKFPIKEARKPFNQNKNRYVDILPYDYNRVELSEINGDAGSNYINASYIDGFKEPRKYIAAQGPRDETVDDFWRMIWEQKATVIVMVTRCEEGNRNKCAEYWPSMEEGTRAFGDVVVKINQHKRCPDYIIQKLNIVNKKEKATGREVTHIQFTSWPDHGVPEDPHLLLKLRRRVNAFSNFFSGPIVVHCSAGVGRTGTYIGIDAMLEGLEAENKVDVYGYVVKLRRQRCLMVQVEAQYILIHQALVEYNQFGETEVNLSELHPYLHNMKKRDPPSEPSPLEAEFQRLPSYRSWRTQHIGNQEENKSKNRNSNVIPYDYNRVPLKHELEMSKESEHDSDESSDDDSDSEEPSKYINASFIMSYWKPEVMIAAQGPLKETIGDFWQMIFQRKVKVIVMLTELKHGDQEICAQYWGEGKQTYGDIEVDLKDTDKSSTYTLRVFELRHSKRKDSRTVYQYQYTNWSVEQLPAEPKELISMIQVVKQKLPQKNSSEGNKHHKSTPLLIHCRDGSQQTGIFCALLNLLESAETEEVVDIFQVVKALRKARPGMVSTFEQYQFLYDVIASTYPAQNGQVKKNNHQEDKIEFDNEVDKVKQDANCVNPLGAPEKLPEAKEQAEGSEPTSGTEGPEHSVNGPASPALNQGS
Procedure, shortened: (§1)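 Fluorometric DiFMUP hydrolysis at 30 C in 50 mM Bis-Tris pH 6.0 (ionic strength 50 mM with NaCl), 1 mM DTT, 5% DMSO, 1% PEG8000. DiFMUP fixed at each PTP's Km. Initial rates read at ex 360/em 460 nm across several compound concentrations. No-enzyme control used to correct for nonenzymatic hydrolysis. HePTP was recombinant in-house; PTP1B, Shp1, CD45 and LAR were commercial recombinant enzymes.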

[2] = biological target: Receptor-type tyrosine-protein phosphatase F (Homo sapiens, UniProt P10586); test: Inhibition of LAR; procedure, shortened: as §1
Chain of Receptor-type tyrosine-protein phosphatase F (P10586 whole entry): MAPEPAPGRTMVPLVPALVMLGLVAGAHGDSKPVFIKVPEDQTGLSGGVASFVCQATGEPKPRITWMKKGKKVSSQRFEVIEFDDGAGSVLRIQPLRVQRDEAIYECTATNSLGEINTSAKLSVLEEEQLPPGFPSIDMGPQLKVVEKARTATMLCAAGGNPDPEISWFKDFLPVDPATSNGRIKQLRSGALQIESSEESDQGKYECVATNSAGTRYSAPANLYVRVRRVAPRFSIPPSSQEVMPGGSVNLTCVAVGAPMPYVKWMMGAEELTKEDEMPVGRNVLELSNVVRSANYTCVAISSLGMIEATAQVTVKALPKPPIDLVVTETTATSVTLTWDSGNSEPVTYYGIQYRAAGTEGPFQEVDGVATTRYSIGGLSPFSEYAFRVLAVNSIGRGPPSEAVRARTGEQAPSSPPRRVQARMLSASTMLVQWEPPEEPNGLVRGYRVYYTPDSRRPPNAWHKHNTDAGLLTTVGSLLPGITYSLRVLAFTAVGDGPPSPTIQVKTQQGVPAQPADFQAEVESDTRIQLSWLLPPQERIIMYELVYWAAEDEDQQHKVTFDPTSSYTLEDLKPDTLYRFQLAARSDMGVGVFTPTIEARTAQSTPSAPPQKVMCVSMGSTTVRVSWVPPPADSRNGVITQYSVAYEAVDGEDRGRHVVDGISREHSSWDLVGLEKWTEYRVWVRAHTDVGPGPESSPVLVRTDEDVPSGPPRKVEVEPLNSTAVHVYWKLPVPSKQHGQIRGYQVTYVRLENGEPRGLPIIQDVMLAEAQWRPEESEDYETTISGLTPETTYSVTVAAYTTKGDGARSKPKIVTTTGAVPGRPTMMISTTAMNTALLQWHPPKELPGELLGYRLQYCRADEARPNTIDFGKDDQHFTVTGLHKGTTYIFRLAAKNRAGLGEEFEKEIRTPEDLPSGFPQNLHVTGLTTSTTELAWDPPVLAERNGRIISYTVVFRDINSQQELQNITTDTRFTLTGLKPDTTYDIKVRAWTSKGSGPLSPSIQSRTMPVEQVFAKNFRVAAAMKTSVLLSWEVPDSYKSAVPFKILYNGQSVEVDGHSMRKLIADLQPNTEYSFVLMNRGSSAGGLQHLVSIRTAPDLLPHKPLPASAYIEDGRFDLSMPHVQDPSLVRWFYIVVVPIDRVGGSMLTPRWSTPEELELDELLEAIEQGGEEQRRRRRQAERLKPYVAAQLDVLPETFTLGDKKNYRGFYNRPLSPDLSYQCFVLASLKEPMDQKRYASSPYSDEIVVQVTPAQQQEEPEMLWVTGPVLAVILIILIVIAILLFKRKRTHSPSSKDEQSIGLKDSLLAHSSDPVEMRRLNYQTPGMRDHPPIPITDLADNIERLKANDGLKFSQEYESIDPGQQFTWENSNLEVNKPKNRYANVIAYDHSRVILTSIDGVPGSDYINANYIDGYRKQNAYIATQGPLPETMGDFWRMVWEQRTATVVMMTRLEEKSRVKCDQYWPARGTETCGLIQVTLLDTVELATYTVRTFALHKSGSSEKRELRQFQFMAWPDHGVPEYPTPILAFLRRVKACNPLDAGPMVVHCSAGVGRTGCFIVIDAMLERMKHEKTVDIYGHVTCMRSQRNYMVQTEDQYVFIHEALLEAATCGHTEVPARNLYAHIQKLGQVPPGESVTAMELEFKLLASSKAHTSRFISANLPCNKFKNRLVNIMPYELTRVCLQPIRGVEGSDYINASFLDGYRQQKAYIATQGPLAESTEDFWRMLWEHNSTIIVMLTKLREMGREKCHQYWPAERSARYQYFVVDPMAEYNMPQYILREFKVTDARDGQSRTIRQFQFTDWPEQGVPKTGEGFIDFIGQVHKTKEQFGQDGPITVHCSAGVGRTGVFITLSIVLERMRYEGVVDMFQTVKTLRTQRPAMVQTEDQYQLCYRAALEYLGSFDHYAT

[3] = biological target: T2, Tyrosine-protein phosphatase non-receptor type 1 (Homo sapiens, UniProt P18031); test: Inhibition of PTP1B; procedure, shortened: as §1
T2 sequence (P18031 whole entry): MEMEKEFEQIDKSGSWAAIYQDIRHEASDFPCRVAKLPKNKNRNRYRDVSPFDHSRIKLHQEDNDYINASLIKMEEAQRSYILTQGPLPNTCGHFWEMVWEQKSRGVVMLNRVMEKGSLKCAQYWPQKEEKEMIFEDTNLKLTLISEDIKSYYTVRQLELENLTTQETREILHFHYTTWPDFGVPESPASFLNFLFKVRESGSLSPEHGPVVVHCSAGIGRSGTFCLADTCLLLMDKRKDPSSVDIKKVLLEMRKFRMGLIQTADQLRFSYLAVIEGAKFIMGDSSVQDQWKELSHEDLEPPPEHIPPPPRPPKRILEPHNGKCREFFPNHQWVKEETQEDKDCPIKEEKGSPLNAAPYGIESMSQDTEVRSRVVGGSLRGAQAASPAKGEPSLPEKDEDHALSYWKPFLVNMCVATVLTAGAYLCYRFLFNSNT

[4] = biological target: T3, Tyrosine-protein phosphatase non-receptor type 7 (Homo sapiens, UniProt P35236); test: Inhibition of HePTP; procedure, shortened: as §1
T3 sequence (P35236 whole entry): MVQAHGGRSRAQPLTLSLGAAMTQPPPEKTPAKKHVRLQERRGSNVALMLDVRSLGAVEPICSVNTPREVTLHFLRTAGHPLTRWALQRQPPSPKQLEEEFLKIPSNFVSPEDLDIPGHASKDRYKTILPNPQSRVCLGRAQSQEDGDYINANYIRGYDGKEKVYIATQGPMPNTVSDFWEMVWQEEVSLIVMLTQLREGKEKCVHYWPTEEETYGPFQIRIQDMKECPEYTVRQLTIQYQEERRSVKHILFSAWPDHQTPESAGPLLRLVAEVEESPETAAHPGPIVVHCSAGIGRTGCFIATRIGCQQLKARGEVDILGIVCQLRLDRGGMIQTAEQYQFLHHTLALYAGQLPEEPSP

SMILES | IC50 [1] | IC50 [2] | IC50 [3] | IC50 [4]
COc1ccc(-c2oc3cc(O)c(C(=O)O)cc3c2-c2cn(CCCC(=O)Nc3cccc4ccccc34)nn2)cc1 | 0.41 µM | 25.5 µM | 0.19 µM | 3.7 µM
Cc1ccc(-c2oc3cc(O)c(C(=O)O)cc3c2-c2cn(CCCC(=O)Nc3ccc(Cl)c4ccccc34)nn2)cc1 | 1.05 µM | 23.7 µM | 0.205 µM | 3.69 µM
Cc1ccc(-c2oc3cc(O)c(C(=O)O)cc3c2-c2cn(CCCC(=O)Nc3cccc4ccccc34)nn2)cc1 | 0.681 µM | 36.1 µM | 0.214 µM | 4.07 µM
COc1ccc2nc(NC(=O)CCCn3cc(-c4c(-c5cccc(C)c5)oc5cc(O)c(C(=O)O)cc45)nn3)sc2c1 | 0.877 µM | 39.9 µM | 0.217 µM | 6.36 µM
COC(=O)c1cc2c(-c3cn(CCCC(=O)Nc4ccc(Cl)c5ccccc45)nn3)c(-c3ccccc3)oc2cc1O | 16.2 µM | 44.4 µM | 11.5 µM | 32 µM
